An excerpt weighted towards active compounds, which were near 1.8% of everything screened.
M4 PAM – potentiates acetylcholine response at human M4 receptor; CHO-K1 hM4/Gqi5, Fluo-8 calcium fluorescence, ACh EC20; 0% = ACh EC20, 100% = maximal ACh; 360,000 tested, 0.4% active; P08173; activation, % at 3 µM;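 active = activation above its plate's cutoff, the mean activation of sample wells plus 3 SD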
M5 antag – antagonists of human muscarinic M5 receptor (CHRM5); P08912; CHO-hM5 cells, Fluo-8 calcium fluorescence, ACh EC80; inhibition, % at 3 µM; 360,000 tested, 0.59% active;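 active = inhibition above a per-plate cutoff, the mean of that plate's test compounds plus 3 SD, cut at about 27% in these data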;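 note: 0% = acetylcholine EC80 with DMSO and 100% = DMSO without agonist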
Target sequence (P08912 whole entry, looked up): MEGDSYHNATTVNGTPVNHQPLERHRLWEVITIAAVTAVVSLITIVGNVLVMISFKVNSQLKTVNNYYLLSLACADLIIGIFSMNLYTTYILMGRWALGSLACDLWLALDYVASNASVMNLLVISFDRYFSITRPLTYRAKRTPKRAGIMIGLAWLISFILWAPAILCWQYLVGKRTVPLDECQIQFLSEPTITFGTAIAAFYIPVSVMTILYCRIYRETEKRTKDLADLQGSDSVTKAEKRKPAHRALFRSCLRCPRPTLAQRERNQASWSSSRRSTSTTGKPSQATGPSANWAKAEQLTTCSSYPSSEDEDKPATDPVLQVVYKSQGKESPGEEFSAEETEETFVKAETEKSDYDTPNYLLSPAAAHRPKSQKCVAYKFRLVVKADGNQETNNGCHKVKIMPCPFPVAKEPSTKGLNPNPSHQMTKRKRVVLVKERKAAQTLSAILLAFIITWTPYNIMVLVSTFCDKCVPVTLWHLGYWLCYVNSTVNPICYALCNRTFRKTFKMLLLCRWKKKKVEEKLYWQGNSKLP
CHRM5 agonist – agonists of human muscarinic M5 receptor (CHRM5). P08912. activation, % at 3 µM. AID 624037. 360,000 tested, 0.19% active. CHO-K1 hM5 cells, Fluo-8 calcium fluorescence; 0% DMSO wells, 100% maximal acetylcholine response;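 active = activation above the run's mean over test compounds plus 3 SD, cut at about 23% in these data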;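 note: signal is peak over basal fluorescence ratio across the kinetic read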
CHRM4 agonist – agonists of human muscarinic M4 receptor (CHRM4); AID 624127; activation, % at 3 µM; CHO-K1 hM4/Gqi5, Fluo-8 calcium fluorescence; vehicle 0%, full acetylcholine response 100%; 360,000 tested, 0.14% active; P08173;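 active = activation above the run mean over all test wells plus 3 SD, cut at about 32% in these data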;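 note: peak over basal fluorescence ratio per well then scaled between controls; 0% = DMSO wells and 100% = acetylcholine at EC100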
CHRM4 antagonist – CHRM4 antagonism in calcium assay; P08173; inhibition, % at 3 µM; CHO-hM4 cells, ACh EC80, Fluo-8 calcium fluorescence; 360,000 tested, 0.73% active; AID 624125;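 active = inhibition above its plate's cutoff, the mean inhibition of sample wells plus 3 SD, cut at about 27% in these data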;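 note: 0% = acetylcholine EC80 with DMSO and 100% = DMSO without agonist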
CHRM5 PAM – positive allosteric modulators of human muscarinic M5 receptor; P08912; CHO-K1 hM5, Fluo-8 calcium, ACh EC20 PAM; 0% = ACh EC20, 100% = ACh EC100; activation, % at 3 µM; 360,000 tested, 0.3% active; AID 624038;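 active = activation above the run cutoff, the mean activation of all test compounds plus 3 SD, cut at about 18% in these data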
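system = human M5 receptor in CHO-K1 cells | reagent = EC20 acetylcholine as agonist stimulus | compound dosing = single-point, 3 µM nominal | incubation = Fluo-8 loading 80 min at 37 °C plus 30 min room temperature | detection = Fluo-8 calcium dye fluorescence, kinetic read | benchmarks = low control EC20 acetylcholine (0%), high control EC100 acetylcholine (100%)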
Active calls of the source: *.

How did O=[N+]([O-])c1cc(C(F)(F)F)cc([N+](=O)[O-])c1NCCNC(=S)Nc1cccc(F)c1 do in these assays?
M4 PAM: -31; M5 antag: 28*; CHRM5 agonist: 12; CHRM4 agonist: 18; CHRM4 antagonist: 16; CHRM5 PAM: -26

Results for Cc1c(-c2ccccc2)[n+](=O)c(-c2ccc(Br)cc2)c(C)n1[O-] ?
M4 PAM: -5; M5 antag: 3; CHRM5 agonist: 1; CHRM4 agonist: 2; CHRM4 antagonist: 0; CHRM5 PAM: 3

How did CN(C(=O)c1ccc(NC(=O)Cc2cccc(NC(=O)C3CCN(C(=O)C4CC4)CC3)c2)cc1)C1CC1 do in these assays?
M4 PAM: 8; M5 antag: 11; CHRM5 agonist: 2; CHRM4 agonist: 0; CHRM4 antagonist: -6; CHRM5 PAM: -7

What do the screens show for `N#Cc1ccccc1/C=C/C(=O)N1CCOCC1`?
M4 PAM: -8; M5 antag: 12; CHRM5 agonist: 34*; CHRM4 agonist: 10; CHRM4 antagonist: 4; CHRM5 PAM: -23

What do the screens show for `COc1ccccc1C(=O)COC(=O)c1ccccc1O`?
M4 PAM: 6; M5 antag: 33*; CHRM5 agonist: -4; CHRM4 agonist: 2; CHRM4 antagonist: -6; CHRM5 PAM: -13

How did CCOC(=O)/C(=C\C=C1/Sc2ccccc2N1CC)C(C)=O do in these assays?
M4 PAM: -29; M5 antag: 10; CHRM5 agonist: 36*; CHRM4 agonist: 52*; CHRM4 antagonist: 4; CHRM5 PAM: -15

Results for CCCN(CC1CC1)C(=S)NC(=O)c1cc(Br)ccc1Cl ?
M4 PAM: 7; M5 antag: -3; CHRM5 agonist: -6; CHRM4 agonist: 1; CHRM4 antagonist: -14; CHRM5 PAM: -3

Results for COc1ccc(C)cc1S(=O)(=O)N(CC(=O)O)c1ccc(C)cc1 ?
M4 PAM: 32*; M5 antag: -13; CHRM5 agonist: 3; CHRM4 agonist: 0; CHRM4 antagonist: 6; CHRM5 PAM: 12

What do the screens show for `COc1cc(Cl)ccc1OCc1cc(C(=O)N2CCCCCC2)no1`?
M4 PAM: 0; M5 antag: 10; CHRM5 agonist: -6; CHRM4 agonist: 3; CHRM4 antagonist: -22; CHRM5 PAM: -3

What do the screens show for `Fc1ccc(-n2c(CN3CCCCC3)n[nH]c2=S)cc1`?
M4 PAM: 10; M5 antag: 1; CHRM5 agonist: 2; CHRM4 agonist: 1; CHRM4 antagonist: -5; CHRM5 PAM: 21*

How did COc1cccc(CNCc2ccc(OC)c3ccccc23)c1OC do in these assays?
M4 PAM: -17; M5 antag: 31*; CHRM5 agonist: 9; CHRM4 agonist: 37*; CHRM4 antagonist: 17; CHRM5 PAM: -18

Results for CCN(CC)CC(=O)N1CCCC(N2CCN(c3cccc(C(F)(F)F)c3)CC2)C1 (stereo not given) ?
M4 PAM: -6; M5 antag: 8; CHRM5 agonist: -2; CHRM4 agonist: 0; CHRM4 antagonist: 5; CHRM5 PAM: -3

How did O=C(/C(N=Nc1cccc([N+](=O)[O-])c1)=C(/O)c1ccc(Br)cc1)C(F)(F)F do in these assays?
M4 PAM: -16; M5 antag: 24; CHRM5 agonist: 4; CHRM4 agonist: 17; CHRM4 antagonist: 37*; CHRM5 PAM: -20

Results for Cc1ccc(C2(c3ccccc3)NC(=O)N(CC(=O)NCc3ccco3)C2=O)cc1C (stereo not given) ?
M4 PAM: -3; M5 antag: -11; CHRM5 agonist: -10; CHRM4 agonist: -1; CHRM4 antagonist: -1; CHRM5 PAM: 18*

How did O=C(Nc1cccnc1)OCc1ccccc1 do in these assays?
M4 PAM: 2; M5 antag: -37; CHRM5 agonist: 9; CHRM4 agonist: 2; CHRM4 antagonist: -1; CHRM5 PAM: -2

How did Cc1ccc(CNC(=O)CC(C)S(=O)(=O)c2ccc3c(c2)NC(=O)C(C)S3)cc1 (stereo not given) do in these assays?
M4 PAM: -4; M5 antag: 20; CHRM5 agonist: -2; CHRM4 agonist: 10; CHRM4 antagonist: 4; CHRM5 PAM: -8

Results for Cc1ccc(N2CCN(C(=O)C(=O)c3ccc4c(c3)OCO4)CC2)cc1 ?
M4 PAM: 1; M5 antag: 8; CHRM5 agonist: -1; CHRM4 agonist: 2; CHRM4 antagonist: -6; CHRM5 PAM: -2

What do the screens show for `CCCc1ccc2oc(C(=O)N(Cc3nccn3C)C(C)C)c(C)c2c1`?
M4 PAM: 17*; M5 antag: -1; CHRM5 agonist: -2; CHRM4 agonist: 2; CHRM4 antagonist: -28; CHRM5 PAM: 10

Results for COc1ccc(NC(=O)CSC2=C(C#N)C(c3ccco3)C3=C(CCCC3=O)N2)c(OC)c1 (stereo not given) ?
M4 PAM: 1; M5 antag: 42*; CHRM5 agonist: -5; CHRM4 agonist: 4; CHRM4 antagonist: 2; CHRM5 PAM: -13

Results for O=C(Nc1ccc(Oc2ccccc2)nc1)C1CCN(Cc2cccc(F)c2)CC1 ?
M4 PAM: -2; M5 antag: 31*; CHRM5 agonist: -4; CHRM4 agonist: 6; CHRM4 antagonist: 1; CHRM5 PAM: -13

What do the screens show for `O=C(OCn1ncc(Br)c(Br)c1=O)c1ccccc1Cl`?
M4 PAM: 7; M5 antag: 4; CHRM5 agonist: -1; CHRM4 agonist: 0; CHRM4 antagonist: 24; CHRM5 PAM: 12

What do the screens show for `CN(C)c1ccc(/C=C/C(=O)c2ccc(O)cc2)cc1`?
M4 PAM: -12; M5 antag: 50*; CHRM5 agonist: 229*; CHRM4 agonist: 51*; CHRM4 antagonist: 24; CHRM5 PAM: -40

How did CNCCC=C1c2ccccc2CCc2ccccc21 do in these assays?
M4 PAM: -17; M5 antag: 93*; CHRM5 agonist: 0; CHRM4 agonist: 7; CHRM4 antagonist: 67*; CHRM5 PAM: -19

Results for CN(CCc1ccccn1)C(=O)CCC1CCCN(C(=O)c2cccc(N(C)C)c2)C1 (stereo not given) ?
M4 PAM: -5; M5 antag: -8; CHRM5 agonist: -3; CHRM4 agonist: 3; CHRM4 antagonist: -3; CHRM5 PAM: 9

How did Cc1cc(C)nc(/N=C(\N)Nc2ccc(OCCC(C)C)cc2)n1 do in these assays?
M4 PAM: -19; M5 antag: 76*; CHRM5 agonist: 64*; CHRM4 agonist: 105*; CHRM4 antagonist: 86*; CHRM5 PAM: -35

How did COc1ccc(CNC(=O)CS(=O)CC(=O)O)cc1OC (stereo not given) do in these assays?
M4 PAM: -2; M5 antag: 11; CHRM5 agonist: 0; CHRM4 agonist: 1; CHRM4 antagonist: 5; CHRM5 PAM: -3

Screening results deposited in PubChem by The Scripps Research Institute Molecular Screening Center.
